Values after ≈ are worked out from the molar mass of the structure shown. Active and inactive are the calls of the source. The calls are words filed in the database; no cut-off is given here.
Key:
[1] = tested on: Mycobacterium tuberculosis; test: Antitubercular activity against Mycobacterium tuberculosis CNCTC My 331/88 (H37Rv) assessed as inhibition of bacterial growth measured after 14 days of incubation by Sulas semisynthetic medium based assay; type: functional; settings: 336 h, time 14 day
In short: (§1)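 Micromethod MIC in Sula's semisynthetic medium. MIC is the lowest concentration inhibiting >99% of the mycobacterial population. Isoniazid was the standard drug.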

[2] = tested on: Mycobacterium tuberculosis; test: Antitubercular activity against Mycobacterium tuberculosis CNCTC My 331/88 (H37Rv) assessed as inhibition of bacterial growth measured after 21 days of incubation by Sulas semisynthetic medium based assay; type: functional; settings: 504 h, time 21 day; in short: as §1
Mycobacterium avium = test: Antitubercular activity against Mycobacterium avium CNCTC My 330/88 assessed as inhibition of bacterial growth measured after 14 days of incubation by Sulas semisynthetic medium based assay; type: functional; settings: CNCTC My 330/88, 336 h, time 14 day
In short: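 M. avium was tested by the micromethod in Sula's semisynthetic medium. Compounds in DMSO at 1000 to 0.5 μmol/L. Incubation at 37 °C, read at 14 and 21 days. MIC is the lowest concentration giving >99% growth inhibition.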

Mycobacterium kansasii = test: Antitubercular activity against Mycobacterium kansasii CNCTC My 235/80 assessed as inhibition of bacterial growth measured after 7 days of incubation by Sulas semisynthetic medium based assay; type: functional; settings: CNCTC My 235/80, 168 h, time 7 day
In short: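 Micromethod in Sula's semisynthetic medium. MIC is the lowest concentration inhibiting >99% of the mycobacterial population. Isoniazid was the standard.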

[3] = tested on: Mycobacterium tuberculosis; test: Antimycobacterial activity against MDR clinical isolate Mycobacterium tuberculosis PRAHA 4 assessed as inhibition of mycobacterial growth measured after 14 to 21 days of incubation by Sulas semisynthetic medium based assay; type: functional; settings: time 14-21 day
In short: (§2)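 Clinical MDR/XDR M. tuberculosis isolates were tested by the Sula's semisynthetic medium micromethod. Compounds in DMSO at 1000 to 0.5 μmol/L, in twofold-type steps. Incubation at 37 °C, read at 14 and 21 days. MIC99 is the lowest concentration inhibiting >99% of growth. Drug resistance or susceptibility of each isolate is to amikacin, clofazimine, gentamicin, ofloxacin, streptomycin and the others listed.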

[4] = tested on: Mycobacterium tuberculosis; test: Antimycobacterial activity against XDR clinical isolate Mycobacterium tuberculosis PRAHA 4 assessed as inhibition of mycobacterial growth measured after 14 to 21 days of incubation by Sulas semisynthetic medium based assay; type: functional; settings: time 14-21 day; in short: as §2
[5] = tested on: Mycobacterium tuberculosis; test: Antimycobacterial activity against XDR clinical isolate Mycobacterium tuberculosis PRAHA 131 assessed as inhibition of mycobacterial growth measured after 14 to 21 days of incubation by Sulas semisynthetic medium based assay; type: functional; settings: time 14-21 day; in short: as §2
[6] = tested on: Mycobacterium tuberculosis; test: Antimycobacterial activity against MDR clinical isolate Mycobacterium tuberculosis 234/2005 assessed as inhibition of mycobacterial growth measured after 14 to 21 days of incubation by Sulas semisynthetic medium based assay; type: functional; settings: time 14-21 day; in short: as §2
[7] = tested on: Mycobacterium tuberculosis; test: Antimycobacterial activity against XDR clinical isolate Mycobacterium tuberculosis 234/2005 assessed as inhibition of mycobacterial growth measured after 14 to 21 days of incubation by Sulas semisynthetic medium based assay; type: functional; settings: time 14-21 day; in short: as §2
[8] = tested on: Mycobacterium tuberculosis; test: Antimycobacterial activity against MDR clinical isolate Mycobacterium tuberculosis 8666/2010 assessed as inhibition of mycobacterial growth measured after 14 to 21 days of incubation by Sulas semisynthetic medium based assay; type: functional; settings: time 14-21 day; in short: as §2
[9] = Selectivity index, ratio of IC50 for cytotoxicity against human HepG2 cells by MTT assay to MIC99 for antitubercular activity against Mycobacterium tuberculosis CNCTC My 331/88 (H37Rv) assessed as inhibition of bacterial growth measured after 14 days of incubation; type: functional; settings: time 14 day
In short: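 HepG2 cells, 15 × 10³/well, were attached overnight and exposed 24 h to serial dilutions (DMSO ≤1%). Read by MTT at 0.5 mg/mL for 1 h and 570 nm. IC50 from 4-parameter regression, three independent experiments in triplicate. SI is HepG2 IC50 divided by H37Rv MIC99.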

HepG2 [10] = test: Cytotoxicity against human HepG2 cells assessed as cell viability at 50 uM incubated for 72 hrs by MTT spectrophotometric analysis relative to control; type: functional; settings: read-out: Activity
In short: (§3)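 HepG2 or rat H9c2 cells in DMEM with FBS, seeded at 10,000 cells/well. Treated 24 h later for 72 h, with 0.1% DMSO vehicle and 1% Triton X-100 as controls. MTT added (3 mg/mL solution) for 2 h at 37 °C, then cells lysed in isopropanol/0.1 M HCl/5% Triton X-100. Read at 570 nm minus 690 nm. Viability expressed as % of vehicle; IC50 derived where reached. At least four independent experiments.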

HepG2 [11] = test: Cytotoxicity against human HepG2 cells assessed as cell viability incubated for 72 hrs by MTT spectrophotometric analysis; type: functional, cell-based; settings: HepG2, 72 h; in short: as §3
H9c2 = test: Cytotoxicity against rat H9c2 cells assessed as cell viability at 50 uM incubated for 72 hrs by MTT spectrophotometric analysis relative to control; type: functional; settings: read-out: Activity; in short: as §3
Enterococcus faecium = test: Antibacterial activity against vancomycin-resistant Enterococcus faecium assessed as inhibition of bacterial growth incubated for 24 to 48 hrs by microdilution broth method; type: functional, organism-based; settings: time 24-48 hrs
In short: (§4)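 Clinical isolates, stored at −70 °C, were passaged twice on Mueller-Hinton agar. Broth microdilution in Mueller-Hinton broth, pH 7.4, with twofold serial dilutions. DMSO was at most 1% final. Inoculum 1.5 × 10⁸ CFU/mL suspension. MIC is 95% growth inhibition, read after 24 and 48 h at 36 °C.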

Klebsiella pneumoniae = test: Antibacterial activity against ESBL negative Klebsiella pneumoniae C1950 assessed as inhibition of bacterial growth incubated for 24 to 48 hrs by microdilution broth method; type: functional, organism-based; settings: time 24-48 hrs
In short: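 Clinical isolates kept at –70 °C and subcultured twice on Mueller-Hinton agar, using the second subculture. Broth microdilution in Mueller-Hinton broth at pH 7.4 with two-fold serial compound dilutions and DMSO ≤1% final. Inoculum was 10 μL of a 1.5 × 10⁸ CFU/mL suspension. Incubated at 36 °C ± 1 °C and read at 24 h and 48 h. MIC taken as 95% growth inhibition.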

Pseudomonas aeruginosa = test: Antibacterial activity against multidrug-resistant Pseudomonas aeruginosa A1245 assessed as inhibition of bacterial growth incubated for 24 to 48 hrs by microdilution broth method; type: functional, organism-based; settings: time 24-48 hrs; in short: as §4
[12] = Aqueous solubility of compound incubated for 20 mins by UV-Visible spectrophotometric analysis; type: physicochemical; settings: buffer
In short: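 Solubility in ultrapure water containing 5% DMSO. Absorbance taken at each compound's λmax and compared with a six-point calibration made by serial dilution of a 50 μM standard, fitted by linear regression. Over-saturated solutions were sonicated at 37 °C for 10 min and centrifuged at 8000 RPM for 10 min. Supernatant absorbance was read, after dilution with 5% DMSO/water if above the calibration range.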

[13] = Half life in human liver microsomes at 3 uM incubated for 5 to 45 min in presence of NADPH by LC-MS analysis; type: ADME, Microsome; settings: time 5-45 min
[14] = Stability in human plasma assessed as compound remaining at 1 uM incubated for 15 to 120 mins by LC-MS analysis; type: ADME, cell-free; settings: time 15-120 min, read-out: Stability
In short: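 Stopped with acetonitrile containing internal standard and centrifuged at 12,000 rpm for 5 min at 4 °C. Supernatant analysed by LC-MS in positive mode. % remaining taken from compound/IS peak-area ratios at 120 versus 0 min.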

Compound	MIC99 [1] [µM]	MIC99 [2] [µM]	MIC99 (Mycobacterium avium) [µM]	MIC99 (Mycobacterium kansasii) [µM]	MIC99 [3] [µM]	MIC99 [4] [µM]	MIC99 [5] [µM]	MIC99 [6] [µM]	MIC99 [7] [µM]	MIC99 [8] [µM]	Selectivity Index [9]	viability at 50 µM (HepG2 [10]) [%]	IC50 (HepG2 [11]) [µM]	viability at 50 µM (H9c2) [%]	Activity (Enterococcus faecium)	Activity (Klebsiella pneumoniae)	Activity (Pseudomonas aeruginosa)	solubility at 20 min [12] [µM]	half-life at 3 µM [13] [min]	remaining at 1 µM [14] [%]
COc1nc(N2CCOCC2)nc2ncn(Cc3ccc4ccccc4c3)c12	2 (≈ 0.751 µg/mL)	4 (≈ 1.5 µg/mL)	250 (≈ 93.9 µg/mL)	16 (≈ 6.01 µg/mL)	8 (≈ 3 µg/mL)	16 (≈ 6.01 µg/mL)	16 (≈ 6.01 µg/mL)	16 (≈ 6.01 µg/mL)	16 (≈ 6.01 µg/mL)	8 (≈ 3 µg/mL)	32	66.4	> 50	92.6	inactive	inactive	inactive			
Nc1nc(N2CCOCC2)nc2ncn(Cc3ccc4ccccc4c3)c12	1 (≈ 0.36 µg/mL)	2 (≈ 0.721 µg/mL)	> 500				4 (≈ 1.44 µg/mL)			2 (≈ 0.721 µg/mL)	>125	77	> 50	91.7	inactive	inactive	inactive	97.7 (≈ 35.2 µg/mL)	82.5	103
CCNc1nc(N2CCOCC2)nc2ncn(Cc3ccc4ccccc4c3)c12	1 (≈ 0.388 µg/mL)	1 (≈ 0.388 µg/mL)	250 (≈ 97.1 µg/mL)	4 (≈ 1.55 µg/mL)			4 (≈ 1.55 µg/mL)			2 (≈ 0.777 µg/mL)	63.88	66.9	> 50	88	inactive	inactive	inactive	150 (≈ 58.4 µg/mL)	51.3	95.5
CCOc1nc(N2CCOCC2)nc2ncn(Cc3ccc4ccccc4c3)c12	1 (≈ 0.389 µg/mL)	2 (≈ 0.779 µg/mL)	> 500	8 (≈ 3.12 µg/mL)			4 (≈ 1.56 µg/mL)			2 (≈ 0.779 µg/mL)	43.45	23.5	33.1	94.8	inactive	inactive	inactive	81.3 (≈ 31.7 µg/mL)	56.8	99.6
O=c1[nH]c(N2CCCCC2)nc2ncn(Cc3ccc4ccccc4c3)c12	2 (≈ 0.719 µg/mL)	4 (≈ 1.44 µg/mL)	> 500	> 500	8 (≈ 2.88 µg/mL)	16 (≈ 5.75 µg/mL)	16 (≈ 5.75 µg/mL)	16 (≈ 5.75 µg/mL)	16 (≈ 5.75 µg/mL)	8 (≈ 2.88 µg/mL)	43.6	42.2	54.8	79.4	inactive	inactive	inactive	8.4 (≈ 3.02 µg/mL)	17.8	96.7
O=c1[nH]c(N2CCSCC2)nc2ncn(Cc3ccc4ccccc4c3)c12	2 (≈ 0.755 µg/mL)	4 (≈ 1.51 µg/mL)	> 500	32 (≈ 12.1 µg/mL)	8 (≈ 3.02 µg/mL)	16 (≈ 6.04 µg/mL)	16 (≈ 6.04 µg/mL)	16 (≈ 6.04 µg/mL)	16 (≈ 6.04 µg/mL)	8 (≈ 3.02 µg/mL)	16	72.9	> 50	97.1	inactive	inactive	inactive	9.3 (≈ 3.51 µg/mL)	10.9	98.2
c1ccc2cc(Cn3cnc4nc(N5CCOCC5)nc(NC5CCC5)c43)ccc2c1	2 (≈ 0.829 µg/mL)	4 (≈ 1.66 µg/mL)	250 (≈ 104 µg/mL)	8 (≈ 3.32 µg/mL)	4 (≈ 1.66 µg/mL)	8 (≈ 3.32 µg/mL)	8 (≈ 3.32 µg/mL)	4 (≈ 1.66 µg/mL)	8 (≈ 3.32 µg/mL)	4 (≈ 1.66 µg/mL)	16.5				Active	inactive	inactive	159 (≈ 65.9 µg/mL)	37.9	97.5
c1ccc(CNc2nc(N3CCOCC3)nc3ncn(Cc4ccc5ccccc5c4)c23)cc1	2 (≈ 0.901 µg/mL)	4 (≈ 1.8 µg/mL)	64 (≈ 28.8 µg/mL)	4 (≈ 1.8 µg/mL)	4 (≈ 1.8 µg/mL)	4 (≈ 1.8 µg/mL)	4 (≈ 1.8 µg/mL)	2 (≈ 0.901 µg/mL)	4 (≈ 1.8 µg/mL)	4 (≈ 1.8 µg/mL)	16.9				inactive	inactive	inactive	58.9 (≈ 26.5 µg/mL)	19.3	99.2
O=c1[nH]c(N2CCOCC2)nc2ncn(Cc3ccc4ccccc4c3)c12	4 (≈ 1.45 µg/mL)	4 (≈ 1.45 µg/mL)	> 500	32 (≈ 11.6 µg/mL)	16 (≈ 5.78 µg/mL)	32 (≈ 11.6 µg/mL)	32 (≈ 11.6 µg/mL)	16 (≈ 5.78 µg/mL)	32 (≈ 11.6 µg/mL)	32 (≈ 11.6 µg/mL)	31.25	60.5	59	86	inactive	inactive	inactive	46.9 (≈ 16.9 µg/mL)	110	96.6

From ChEMBL document CHEMBL5620421, “2,6-Disubstituted 7-(naphthalen-2-ylmethyl)-7H-purines as a new class of potent antitubercular agents inhibiting DprE1” (Eur J Med Chem, 2023)
